In ChEMBL document CHEMBL1153581, “Synthesis, antiviral and anticancer activity of some novel thioureas derived from N-(4-nitro-2-phenoxyphenyl)-methanesulfonamide” (Eur J Med Chem, 2009):
Converted amounts (≈) assume the structure as drawn.

Key:
Punta Toro virus = assay: Antiviral activity against Punta Toro virus infected in african green monkey Vero cells assessed as protection against virus-induced cytopathogenicity; assay type: functional
Sindbis virus = assay: Antiviral activity against Sindbis virus infected in african green monkey Vero cells assessed as protection against virus-induced cytopathogenicity; assay type: functional
Coxsackievirus B4 [1] = assay: Antiviral activity against Coxsackievirus B4 infected in african green monkey Vero cells assessed as protection against virus-induced cytopathogenicity; assay type: functional; conditions: Enterovirus B
Human alphaherpesvirus 1 [2] = assay: Antiviral activity against acyclovir-resistant thymidine kinase-deficient HSV1 KOS infected in human HEL cells assessed as protection against virus-induced cytopathogenicity; assay type: functional; conditions: Human alphaherpesvirus 1, KOS
[3] = tested on: Human immunodeficiency virus 2; assay: Antiviral activity against HIV-2 ROD infected human MT4 cells assessed as protection against virus-induced cytopathogenicity; assay type: functional, organism-based; conditions: Human immunodeficiency virus 2, ISOLATE ROD
In short: (§1)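 HIV-1 (IIIB) or HIV-2 (ROD) infection of MT-4 cells, scored as protection against virus-induced cytopathicity. IC50 was derived from protection.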

Human alphaherpesvirus 3 [4] = assay: Antiviral activity against thymidine kinase deficient Varicella Zoster Virus 07/1 infected in HEL cells assessed as reduction in virus plaque formation; assay type: functional, organism-based; conditions: Human alphaherpesvirus 3, 07/1, HEL
In short: (§2)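 Plaque reduction in HEL cells against CMV (AD-169, Davis) or VZV (TK⁺ OKA, TK⁻ 07/1), using a virus input of 20 PFU. EC50 is the concentration that reduced plaque formation by 50%.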

[5] = tested on: Vesicular stomatitis virus; assay: Antiviral activity against Vesicular stomatitis virus infected in human HeLa cells assessed as protection against virus-induced cytopathogenicity; assay type: functional
[6] = Cytotoxicity against Varicella Zoster Virus infected human […] cells assessed as change in cell morphology; assay type: cell-based
[7] = Cytotoxicity against HIV-1 3B infected human MT4 cells; assay type: cell-based; conditions: HIV-1 3B-infected MT4 cells
[8] = Cytotoxicity against HEL cells assessed as change in cell morphology; assay type: cell-based; conditions: human
In short: (§3)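 HEL cell cultures examined under the microscope. Minimal cytotoxic concentration (MCC) is the concentration that causes a microscopically detectable alteration of cell morphology. Compounds were tested at subtoxic concentrations alongside the antiviral tests.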

[9] = tested on: Mammalian orthoreovirus 1; assay: Antiviral activity against Reovirus 1 infected in african green monkey Vero cells assessed as protection against virus-induced cytopathogenicity; assay type: functional
Human alphaherpesvirus 2 = assay: Antiviral activity against Herpes simplex virus 2 infected in HEL cells assessed as protection against in virus-induced cytopathogenicity; assay type: functional
[10] = Cytotoxicity against Cytomegalovirus infected HEL cells assessed as change in cell morphology; assay type: cell-based; conditions: human; in short: as §3
Coxsackievirus B4 [11] = assay: Antiviral activity against Coxsackievirus B4 infected in human HeLa cells assessed as protection against virus-induced cytopathogenicity; assay type: functional; conditions: Enterovirus B
[12] = tested on: Respiratory syncytial virus; assay: Antiviral activity against RSV infected in human HeLa cells assessed as protection against virus-induced cytopathogenicity; assay type: functional
HeLa = assay: Cytotoxicity against human HeLa cells assessed as change in cell morphology; assay type: functional
In short: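 The minimum cytotoxic concentration (MCC) is the concentration causing a microscopically detectable alteration of cell morphology in the uninfected host cell culture.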

[13] = Cytotoxicity against Cytomegalovirus infected HEL cells assessed as reduction in cell growth; assay type: cell-based; conditions: human
[14] = Cytotoxicity against african green monkey Vero cells assessed as change in cell morphology; assay type: cell-based; conditions: chlorocebus sabaeus
In short: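 Vero cell cultures were used for the broad-spectrum antiviral screen. The MCC endpoint is the lowest concentration that causes a microscopically detectable alteration of cell morphology. Activity was called when 5 × MIC < MCC.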

Human respirovirus 3 = assay: Antiviral activity against Parainfluenza-3 virus infected in african green monkey Vero cells assessed as protection against virus-induced cytopathogenicity; assay type: functional
Cytomegalovirus = assay: Antiviral activity against Cytomegalovirus Davis infected in HEL cells assessed as reduction in virus plaque formation; assay type: functional, organism-based; conditions: Human betaherpesvirus 5, Davis; in short: as §2
[15] = tested on: Human immunodeficiency virus 1; assay: Antiviral activity against HIV-1 3B infected human MT4 cells assessed as protection against virus-induced cytopathogenicity; assay type: functional, organism-based; conditions: Human immunodeficiency virus 1, 3B; in short: as §1
[16] = Cytotoxicity against Varicella Zoster Virus infected human […] cells assessed as reduction in cell growth; assay type: cell-based
Human alphaherpesvirus 1 [17] = assay: Antiviral activity against HSV1 KOS infected in HEL cells assessed as protection against virus-induced cytopathogenicity; assay type: functional; conditions: Human alphaherpesvirus 1, KOS
[18] = tested on: Vesicular stomatitis virus; assay: Antiviral activity against sVesicular stomatitis virus infected in HEL cells assessed as protection against virus-induced cytopathogenicity; assay type: functional
Human alphaherpesvirus 3 [19] = assay: Antiviral activity against Varicella Zoster Virus OKA infected in HEL cells assessed as reduction in virus plaque formation; assay type: functional, organism-based; conditions: Human alphaherpesvirus 3, OKA; in short: as §2
Human betaherpesvirus 5 = assay: Antiviral activity against Cytomegalovirus AD169 infected in HEL cells assessed as reduction in virus plaque formation; assay type: functional, organism-based; conditions: Human betaherpesvirus 5, AD169, HEL; in short: as §2
[20] = Selectivity index, ratio of MCC for HEL cells to MIC50 for vaccinia virus; assay type: functional
In short: (§4)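 In HEL cell cultures, SI = MCC/MIC. MCC is the concentration giving microscopically detectable alteration of HEL cell morphology, and MIC is the minimal concentration effective against vaccinia or VSV cytopathicity.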

[21] = Selectivity index, ratio of MCC for HEL cells to MIC50 for vesicular stomatitis virus; assay type: functional; in short: as §4

| SMILES | MIC50 (Punta Toro virus) | MIC50 (Sindbis virus) | MIC50 (Coxsackievirus B4 [1]) | MIC50 (Human alphaherpesvirus 1 [2]) | IC50 [3] | EC50 (Human alphaherpesvirus 3 [4]) | MIC50 [5] | CC50 [6] | CC50 [7] | MCC [8] | MIC50 [9] | MIC50 (Human alphaherpesvirus 2) | MIC50 (Coxsackievirus B4 [11]) | MIC50 [12] | MCC (HeLa) | MCC [14] | MIC50 (Human respirovirus 3) | IC50 [15] | MIC50 (Human alphaherpesvirus 1 [17]) | MIC50 [18] | further results |
| --- | --- | --- | --- | --- | --- | --- | --- | --- | --- | --- | --- | --- | --- | --- | --- | --- | --- | --- | --- | --- | --- |
| CS(=O)(=O)Nc1ccc(NC(=S)NCc2ccccc2)cc1Oc1ccccc1 | > 8 µg/mL | > 8 µg/mL | > 8 µg/mL | > 8 µg/mL | > 18.3 µg/mL | > 4 µg/mL | > 8 µg/mL | 20 µg/mL (≈ 46.8 µM) | 61.6 µg/mL (≈ 144 µM) | 40 µg/mL | > 8 µg/mL | > 8 µg/mL | > 8 µg/mL | > 8 µg/mL | 40 µg/mL | 40 µg/mL | > 8 µg/mL | 20.1 µg/mL (≈ 47.1 µM) | > 8 µg/mL | > 8 µg/mL | CC50 [10]: 20 µg/mL (≈ 46.8 µM); CC50 [13]: 45.2 µg/mL (≈ 106 µM); EC50 (Cytomegalovirus): > 4 µg/mL; CC50 [16]: 45.2 µg/mL (≈ 106 µM); EC50 (Human alphaherpesvirus 3 [19]): > 4 µg/mL; EC50 (Human betaherpesvirus 5): > 4 µg/mL |
| CS(=O)(=O)Nc1ccc(NC(=S)NC2CCCCC2)cc1Oc1ccccc1 | > 1.6 µg/mL | > 1.6 µg/mL | > 1.6 µg/mL | > 8 µg/mL | > 35.3 µg/mL | > 0.8 µg/mL | > 8 µg/mL | ≥ 4 µg/mL | 35.3 µg/mL (≈ 84.1 µM) | 40 µg/mL | > 1.6 µg/mL | > 8 µg/mL | > 8 µg/mL | > 8 µg/mL | 40 µg/mL | 8 µg/mL | > 1.6 µg/mL | > 35.3 µg/mL | > 8 µg/mL | > 8 µg/mL | CC50 [10]: 20 µg/mL (≈ 47.7 µM); CC50 [13]: 33.6 µg/mL (≈ 80.1 µM); EC50 (Cytomegalovirus): > 4 µg/mL; CC50 [16]: 82.4 µg/mL (≈ 196 µM); EC50 (Human alphaherpesvirus 3 [19]): > 20 µg/mL; EC50 (Human betaherpesvirus 5): > 4 µg/mL |
| Nc1ncnc2c1ncn2C[C@H](O)CO [(S)-DHPA] | > 250 µg/mL | > 250 µg/mL | > 250 µg/mL | – | – | – | 150 µg/mL (≈ 717 µM) | – | – | – | 250 µg/mL (≈ 1190 µM) | – | 150 µg/mL (≈ 717 µM) | > 250 µg/mL | > 250 µg/mL | > 250 µg/mL | 50 µg/mL (≈ 239 µM) | – | – | – | – |
| CS(=O)(=O)Nc1ccc(NC(=S)Nc2ccc([N+](=O)[O-])cc2)cc1Oc1ccccc1 | > 8 µg/mL | > 8 µg/mL | > 8 µg/mL | 8 µg/mL (≈ 17.4 µM) | > 15.2 µg/mL | > 20 µg/mL | > 8 µg/mL | 100 µg/mL (≈ 218 µM) | 15.2 µg/mL (≈ 33.1 µM) | 40 µg/mL | > 8 µg/mL | > 8 µg/mL | > 8 µg/mL | > 8 µg/mL | 40 µg/mL | 40 µg/mL | > 8 µg/mL | > 15.2 µg/mL | > 8 µg/mL | 8 µg/mL (≈ 17.4 µM) | Selectivity Index [20]: 5; CC50 [10]: > 100 µg/mL; CC50 [13]: > 100 µg/mL; EC50 (Cytomegalovirus): 54.7 µg/mL (≈ 119 µM); CC50 [16]: > 100 µg/mL; Selectivity Index [21]: 5; EC50 (Human alphaherpesvirus 3 [19]): > 20 µg/mL; EC50 (Human betaherpesvirus 5): 54.7 µg/mL (≈ 119 µM) |
| CNC(=S)Nc1ccc(NS(C)(=O)=O)c(Oc2ccccc2)c1 | > 100 µg/mL | > 100 µg/mL | > 100 µg/mL | > 100 µg/mL | > 125 µg/mL | – | 100 µg/mL (≈ 285 µM) | – | > 125 µg/mL | > 100 µg/mL | > 100 µg/mL | > 100 µg/mL | > 100 µg/mL | > 100 µg/mL | > 100 µg/mL | > 100 µg/mL | > 100 µg/mL | > 125 µg/mL | > 100 µg/mL | > 100 µg/mL | – |
| C=CCNC(=S)Nc1ccc(NS(C)(=O)=O)c(Oc2ccccc2)c1 | > 40 µg/mL | > 40 µg/mL | > 40 µg/mL | > 40 µg/mL | > 12.8 µg/mL | 49 µg/mL (≈ 130 µM) | > 40 µg/mL | > 100 µg/mL | 101 µg/mL (≈ 269 µM) | 200 µg/mL | > 40 µg/mL | > 40 µg/mL | > 40 µg/mL | 40 µg/mL (≈ 106 µM) | 200 µg/mL | 200 µg/mL | ≥ 24 µg/mL | > 87.2 µg/mL | > 40 µg/mL | > 40 µg/mL | CC50 [10]: > 100 µg/mL; CC50 [13]: 82.4 µg/mL (≈ 218 µM); EC50 (Cytomegalovirus): 54.7 µg/mL (≈ 145 µM); CC50 [16]: 82.4 µg/mL (≈ 218 µM); EC50 (Human alphaherpesvirus 3 [19]): 58.5 µg/mL (≈ 155 µM); EC50 (Human betaherpesvirus 5): 54.7 µg/mL (≈ 145 µM) |
| O=c1[nH]c(=O)n([C@H]2C[C@H](O)[C@@H](CO)O2)cc1/C=C/Br [BRIVUDINE] | > 250 µg/mL | > 250 µg/mL | > 250 µg/mL | > 250 µg/mL | – | – | > 250 µg/mL | – | – | > 250 µg/mL | > 250 µg/mL | 10 µg/mL (≈ 30 µM) | > 250 µg/mL | > 250 µg/mL | > 250 µg/mL | > 250 µg/mL | > 250 µg/mL | – | – | > 250 µg/mL | – |
